This is a sample that favours compounds with a hit; in the whole collection about 2.3% have one here.
PPC-1+TRAIL kill: PPC-1 cancer cell killing with TRAIL present. PPC-1 cells + TRAIL, ATPLite viability luminescence. cell killing (% activity), % at 4 µM or 5 µM. 220,000 compounds, 0.41% hits. AID 1443;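 active means cell killing above 50% in the first pass at 4 µM, then a duplicate retest at 5 µM averaging 50% or more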;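 further: plate controls were cells with TRAIL plus DMSO for no effect and medium-only wells lacking cells for full effect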
HSP90 refold inh: blocks HSP90-mediated luciferase refolding in reticulocyte lysate | 290,000 compounds, 0.91% hits | Rabbit reticulocyte lysate, luciferase refolding luminescence, 3 h | inhibition, % at 5.6 µM | AID 1789;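 active means inhibition above the screen-wide mean plus 3 SD, computed separately per campaign, cut at about 16% in these data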;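 further: 0% = DMSO wells and 100% = 60 µM geldanamycin wells; inhibitors lower the luminescence because luciferase stays unfolded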
TRAIL sens C8: caspase-8 TRAIL sensitization. inhibition (viability loss, TRAIL sensitization), % at 10 µM. 360,000 compounds, 1% hits. NB7+C8 cells + TRAIL, ATPlite viability luminescence. AID 624354;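 active means compounds causing at least 50% loss of cell viability in the single-dose screen, relative to plate controls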
STAT3 inh-1: reduces IL-6 driven STAT3 reporter signal; 190,000 compounds, 0.89% hits; inhibition, % at 5.5 µM; U3A cells, IL-6 STAT3-luciferase reporter, luminescence; host cell line lacks STAT1; AID 862;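 active means inhibition above the mean inhibition across all screened compounds plus 3 SD, cut at about 44% in these data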;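 further: 0% = DMSO only wells and 100% = 100 µM nifuroxazide control wells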
STAT1 blocker: STAT1 signaling inhibition. AID 920. NIH 3T3 STAT1-luciferase reporter, IFN-gamma, luminescence. inhibition, % at 5.5 µM. 200,000 compounds, 0.35% hits;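 active means inhibition above a set limit, the mean inhibition across all tested compounds plus 3 SD, cut at about 34% in these data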;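 further: 0% = IFN-gamma with DMSO and 100% = IFN-gamma with 300 µM nifuroxazide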
STAT3 act: activators of IL-6 induced STAT3 signaling; U3A cells, IL-6 STAT3-luciferase reporter, luminescence; 100% = signal with IL-6 EC80 alone; activation (% of control), % at 5.6 µM; 190,000 compounds, 0.91% hits; AID 871;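 active means activation above the screen-wide mean of compound activation plus 3 SD, cut at about 130% in these data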;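 further: 0% = background luminescence of wells with medium and substrate only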
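Assay system – human STAT1-deficient U3A cells with stable STAT3-luciferase reporter · Also added – IL-6 (33 ng/mL) · Schedule – compound 1 h, then IL-6 6 h at 37 °C · Technique – reporter luminescence signal · Evaluation – % activation versus median of IL-6-stimulated wells · Benchmarks – IL-6-only wells as 100% reference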
STAT3 inh-2: confirmation of STAT3 signaling inhibitors; shares compounds with STAT3 inh-1; U3A cells, IL-6 STAT3 luciferase reporter, luminescence; cell line lacks STAT1; inhibition, % at 5.7 µM; 1,200 compounds, 45% hits; AID 1265;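 active means inhibition above the hit cutoff computed for the primary STAT3 screen, cut at about 44% in these data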;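 further: 0% = IL-6 plus DMSO and 100% = IL-6 plus nifuroxazide control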
NFkB inh STAT3ct: inhibits NF-kappaB, counter-screen to STAT3 inhibitors | HEK293T NF-kB luciferase reporter, TNF-alpha induced | 1,200 compounds, 36% hits | inhibition, % at 5.7 µM | shares compounds with STAT3 inh-1;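 active means inhibition above the mean of solvent-only control wells plus 3 SD, cutoff set per campaign, cut at about 13% in these data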;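 further: 0% = TNF-alpha with DMSO and 100% = TNF-alpha with MG high control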
STAT1 inh STAT3c: counter-screen for STAT3 inhibitors: STAT1 inhibition. shares compounds with STAT3 inh-1. NIH 3T3 STAT1-luciferase reporter, IFN-gamma induced, luminescence. inhibition, % at 5.7 µM. 1,200 compounds, 27% hits. AID 1317;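 active means inhibition above the mean plus 3 SD of solvent-only control wells, limit set per screening run, cut at about 16% in these data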;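 further: 0% = DMSO with IFN-gamma and 100% = nifuroxazide control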
Numbers without * were called inactive.

Screening CC1(C)CC(N2CCN(c3ccccc3)CC2)=CC(=[N+]2CCCC2)C1 returned PPC-1+TRAIL kill -15, HSP90 refold inh 1, TRAIL sens C8 9, STAT3 inh-1 80*, STAT1 blocker 24, STAT3 act 37, STAT3 inh-2 77*, NFkB inh STAT3ct -2 and STAT1 inh STAT3c 27*.
`O=C(CC(CC(=O)c1ccccc1)c1ccccn1)c1ccccc1` gave TRAIL sens C8 -2.
Screening O=C(Nc1ccc([N+](=O)[O-])cc1)C1C(c2ccccc2)=C1c1ccccc1 returned PPC-1+TRAIL kill 10, HSP90 refold inh -2, TRAIL sens C8 41, STAT3 inh-1 -26, STAT1 blocker -6 and STAT3 act 133*.
`Nc1c(N(CCC2=CCCCC2)C(=O)COc2ccc(F)cc2)c(=O)[nH]c(=O)n1Cc1ccccc1` gave TRAIL sens C8 73*.
COc1ccc(-c2cn3c(C)c(C(=O)N4CCN(c5ccccc5)CC4)sc3n2)cc1 was read as TRAIL sens C8 -12.
Screening COCCn1c(SCc2nnc(-c3ccc(OC)c(OC)c3)o2)nnc1-c1ccncc1 returned PPC-1+TRAIL kill -7, HSP90 refold inh -2 and TRAIL sens C8 13.
`CCc1ccc(CNC(=O)c2cc3c(C)nc4ccccc4c3o2)cc1` gave PPC-1+TRAIL kill 23, HSP90 refold inh 1, TRAIL sens C8 16, STAT3 inh-1 52*, STAT1 blocker 18, STAT3 act 60, STAT3 inh-2 39, NFkB inh STAT3ct 4 and STAT1 inh STAT3c 13.
CCOc1ccc(Nc2oc(-c3cccc(Cl)c3)nc2C#N)cc1 was read as PPC-1+TRAIL kill -6, HSP90 refold inh 1, TRAIL sens C8 -12, STAT3 inh-1 11, STAT1 blocker -6 and STAT3 act 91.
For COc1ccc(-c2cc(=O)c3ccccc3o2)cc1 the results were PPC-1+TRAIL kill -3 and TRAIL sens C8 32.
`COc1cc(C(=O)OCC(=O)Nc2ccc(S(=O)(=O)N3CCCC3)cc2)cc(OC)c1OC` gave TRAIL sens C8 -17.
Screening CCOC(=O)N1CCC(N2C(=O)c3ccccc3C2Nc2ccc3c(c2)OCCO3)CC1 (stereo not given) returned PPC-1+TRAIL kill -2, HSP90 refold inh 10, TRAIL sens C8 -12, STAT3 inh-1 20, STAT1 blocker -1 and STAT3 act 90.
`Cc1ccc(Nc2nc(-c3sc(C)nc3C)cs2)cc1` gave HSP90 refold inh -1 and TRAIL sens C8 28.
`CCCCOc1ncnc2c1[nH]c1ccccc12` gave PPC-1+TRAIL kill 21, HSP90 refold inh -2, TRAIL sens C8 24, STAT3 inh-1 50*, STAT1 blocker 22, STAT3 act 59, STAT3 inh-2 36, NFkB inh STAT3ct 19* and STAT1 inh STAT3c 25*.
Screening Cc1cc(C)c(S(=O)(=O)NCc2ccncc2)c(C)c1 returned PPC-1+TRAIL kill 27, HSP90 refold inh 4, TRAIL sens C8 10, STAT3 inh-1 75*, STAT1 blocker 27, STAT3 act 38, STAT3 inh-2 74*, NFkB inh STAT3ct 27* and STAT1 inh STAT3c 23*.
CCCCOc1ncnc2c1[nH]c1ccc(F)cc12 was read as PPC-1+TRAIL kill 14, HSP90 refold inh 1, TRAIL sens C8 13, STAT3 inh-1 83*, STAT1 blocker 22, STAT3 act 35, STAT3 inh-2 74*, NFkB inh STAT3ct 19* and STAT1 inh STAT3c 32*.
COc1ccc2[nH]c3c(c2c1)CCn1c-3nc2ccccc2c1=O was read as PPC-1+TRAIL kill 46, HSP90 refold inh 9, TRAIL sens C8 49, STAT3 inh-1 51*, STAT1 blocker -55, STAT3 act 61, STAT3 inh-2 14, NFkB inh STAT3ct -32 and STAT1 inh STAT3c -178.
CNCCNC[C@H](Cc1cccc2ccccc12)NCCc1ccccc1 was read as TRAIL sens C8 -10.
Screening [O-]c1n[n+](-c2ccc(Cl)cc2Cl)cc2ccccc12 returned PPC-1+TRAIL kill 9, HSP90 refold inh -1, TRAIL sens C8 24, STAT3 inh-1 -6, STAT1 blocker 3 and STAT3 act 107.
For O=C(CSc1nnc(Cn2nnc3ccccc32)o1)N(Cc1ccc(F)cc1)c1ccccc1 the results were PPC-1+TRAIL kill 28, HSP90 refold inh 2, TRAIL sens C8 18, STAT3 inh-1 76*, STAT1 blocker 20, STAT3 act 37, STAT3 inh-2 72*, NFkB inh STAT3ct 24* and STAT1 inh STAT3c 19*.
For CCCOc1ccc(/C=C/C(=O)Nc2ccc([N+](=O)[O-])cc2)cc1 the results were PPC-1+TRAIL kill 4, HSP90 refold inh -1, TRAIL sens C8 16, STAT3 inh-1 72*, STAT1 blocker -3, STAT3 act 46, STAT3 inh-2 36, NFkB inh STAT3ct 15* and STAT1 inh STAT3c -11.
Screening CN(C)S(=O)(=O)c1ccc(C(=O)Nc2nc(-c3cccs3)cs2)cc1 returned PPC-1+TRAIL kill 5, HSP90 refold inh 5, TRAIL sens C8 35, STAT3 inh-1 53*, STAT1 blocker 12, STAT3 act 61, STAT3 inh-2 44*, NFkB inh STAT3ct 7 and STAT1 inh STAT3c 6.
`Cc1ccc2c(c1)C(N1CCCC1=O)CC(c1ccco1)N2` (stereo not given) gave PPC-1+TRAIL kill -17, HSP90 refold inh 2, TRAIL sens C8 48*, STAT3 inh-1 70*, STAT1 blocker 18, STAT3 act 43, STAT3 inh-2 38, NFkB inh STAT3ct -2 and STAT1 inh STAT3c -41.

Source: PubChem BioAssay (several laboratories)
